Assay results of several laboratories.
Protocols differ between the studies behind these lines.
Target: NUAK family SNF1-like kinase 2 (NUAK2, Homo sapiens, UniProt Q9H093)
Sequence (Q9H093 1-628, as in one of the studies): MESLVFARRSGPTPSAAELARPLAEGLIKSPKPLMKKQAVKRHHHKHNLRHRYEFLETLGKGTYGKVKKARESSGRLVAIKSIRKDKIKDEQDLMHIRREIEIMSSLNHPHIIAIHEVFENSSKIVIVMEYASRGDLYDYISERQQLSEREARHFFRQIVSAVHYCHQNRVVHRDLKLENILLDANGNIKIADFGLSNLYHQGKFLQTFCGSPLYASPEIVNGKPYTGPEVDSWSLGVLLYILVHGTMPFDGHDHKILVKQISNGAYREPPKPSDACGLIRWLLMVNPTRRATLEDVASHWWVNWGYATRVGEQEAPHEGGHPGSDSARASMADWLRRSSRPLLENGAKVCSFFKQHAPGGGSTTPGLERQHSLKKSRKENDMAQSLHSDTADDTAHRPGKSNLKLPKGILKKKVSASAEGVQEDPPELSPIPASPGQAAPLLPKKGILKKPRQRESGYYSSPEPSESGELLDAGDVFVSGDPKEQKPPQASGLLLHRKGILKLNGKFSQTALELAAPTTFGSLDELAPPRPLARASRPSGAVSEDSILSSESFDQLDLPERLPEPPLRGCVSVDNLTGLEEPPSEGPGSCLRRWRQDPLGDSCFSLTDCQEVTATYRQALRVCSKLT

CNS(=O)(=O)c1ccc(Nc2ncc(C(F)(F)F)c(N3CCC[C@](C)(O)C3)n2)c(C)c1
remaining binding (binding; competition with immobilised ligand; 1 µM): 3.9%

C[C@H]1CC[C@H](n2c3cnccc3c3cnc(Nc4ccc5c(n4)CCN(C(=O)CO)C5)nc32)CC1
remaining signal (cell-free assay; 1 µM): 34%

N#Cc1ccc(NC(=O)Nc2ccccc2)cc1
remaining binding (cell-free assay; competition with immobilised ligand; 25 µM): 77%

C=CC(=O)N1CCC([C@@H]2CCNc3c(C(N)=O)c(-c4ccc(Oc5ccccc5)cc4)nn32)CC1
inhibition (enzyme activity; inhibitor; 1 µM): 24%

CN1CCN(C(=O)c2ccc(NC(=O)Nc3ccc(N(C)c4ccnc(Nc5ccc(CS(C)(=O)=O)cc5)n4)cc3)cc2)CC1
remaining binding (binding; 1 µM): 39%

CCCCC(=O)Nc1ccc(-c2ccc3ncn(CCC)c(=O)c3c2)cn1
remaining binding (binding; competition with immobilised ligand; 0.5 µM): 97%

CC(C)S(=O)(=O)c1ccc2nccc(Nc3ccc4sc(C5CCCC5)nc4c3)c2c1
activity vs control (enzyme activity; inhibitor; 1 µM): 121%

C1=C/COCc2cc(ccc2OCCN2CCCC2)Nc2nccc(n2)-c2cccc(c2)COC/1
remaining signal (cell-free assay; 0.1 µM): 13%

COc1ccc2oc(-c3ccc4nc(N)oc4c3)c/c(=N\c3ccccc3NC(=O)CCN)c2c1
remaining binding (binding; 1 µM): 93%

Cc1cc(O)c(-c2ccc([C@@H](C)CN(C)C)cc2)c2c1[nH]c(=O)c1sccc12
inhibition (enzyme activity; inhibitor; 0.1 µM): 3.81%

C[C@]1(O)CCCN(c2nc(Nc3ccc(S(=O)(=O)N[C@H]4CC[C@H](CN5CCN(c6ccc(C7CCC(=O)NC7=O)cc6F)CC5)CC4)cc3Cl)ncc2C(F)(F)F)C1 (stereo partly drawn)
remaining binding (binding; competition with immobilised ligand; 1 µM): 49%

CO[C@@H]1[C@H](N(C)C(=O)c2ccccc2)C[C@H]2O[C@]1(C)n1c3ccccc3c3c4c(c5c6ccccc6n2c5c31)C(=O)NC4
inhibition (enzyme activity; inhibitor; 1 µM): 99%
